Sampled rows, rich in hits. Any-hit rate of the full collection: about 5.5%.
STAT1 inh = inhibitors of IFN-gamma induced STAT1 signaling | NIH 3T3 STAT1-luciferase reporter, luminescence | inhibition, % at 5.5 µM | 200,000 compounds, 0.35% hits;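 active means inhibition above a set limit, the mean inhibition across all tested compounds plus 3 SD, cut at about 34% in these data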;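 further: 0% = IFN-gamma with DMSO and 100% = IFN-gamma with 300 µM nifuroxazide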
STAT3 blocker = reduces IL-6 driven STAT3 reporter signal | U3A cells, IL-6 STAT3-luciferase reporter, luminescence; host cell line lacks STAT1 | inhibition, % at 5.5 µM | 190,000 compounds, 0.89% hits;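 active means inhibition above the mean inhibition across all screened compounds plus 3 SD, cut at about 44% in these data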;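 further: 0% = DMSO only wells and 100% = 100 µM nifuroxazide control wells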
STAT3 act = STAT3 signaling activation. U3A cells, IL-6 STAT3-luciferase reporter, luminescence; 100% = signal with IL-6 EC80 alone. activation (% of control), % at 5.6 µM. 190,000 compounds, 0.91% hits;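 active means activation above the screen-wide mean of compound activation plus 3 SD, cut at about 130% in these data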;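 further: 0% = background luminescence of wells with medium and substrate only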
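Test system: STAT3-luciferase reporter U3A cells; Detection: reporter luminescence signal; Times: 1 h compound pre-exposure, 6 h IL-6 stimulation, 37 °C; Benchmarks: IL-6-only high control; Also added: IL-6 stimulus at 33 ng/mL final.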
Cl transport mod = modulators of human KCC2 chloride dependent transport | Q9H2X9 | KCC2 cells, thallium flux FluoZin-2 fluorescence | B-score of Tl+ flux slope (higher = more flux/activation; lower = inhibition) at 10 µM | 190,000 compounds, 2.2% hits;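 active means thallium flux slope and its plate-corrected score both differing from the plate sample mean at a set confidence after two filtering rounds, in either direction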;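 further: slope of fluorescence scaled to starting intensity during 10 to 20 s after thallium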
HSV replic up = HSV replication enhancement | HSV replication augmentation in cells, fold increase | maximum fold increase | 220,000 compounds, 0.005% hits | AID 1956; in the data active means maximum fold increase above about 1.5; tested in PC3 cells
STAT1 activator = increases IFN-gamma driven STAT1 reporter signal | NIH 3T3 STAT1-luciferase reporter, luminescence; 100% = IFN-gamma alone, no compound | activation (% of control), % at 5.5 µM | 200,000 compounds, 2.6% hits;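 active means activation above the screen-wide mean activation plus 3 SD, cut at about 130% in these data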;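 further: raw ratio to IFN-gamma control signal so 100% means no change and 0% no light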
Active calls of the source: *; i = inactive; x = not tested or not shown.

SMILES	STAT1 inh	STAT3 blocker	STAT3 act	Cl transport mod	HSV replic up	STAT1 activator
COc1ccc(Nc2nc(N)nc(CSC(=S)N3CCOCC3)n2)cc1	-49	-10	113	0.26	i	142*
N#Cc1cnn2cc(-c3ncc(C(F)(F)F)cc3Cl)cnc12	-6	24	85	x	i	106
CCNC(=S)N/N=C/c1cc(C)n(-c2ccc(Cl)cc2)c1C	-50	1	106	0.83	i	144*
COC(=O)c1ccc2nc(-c3ccc(S(C)(=O)=O)cc3)cn2c1	-39	-4	108	0.32	i	139*
O=C(O)c1cccnc1Br	-12	4	102	1.8	i	109
O=C(c1cc(C2CC2)on1)N1CCN(c2ccccc2)CC1	2	9	96	x	i	98
COc1cccc(C(=O)O/N=C(\N)c2ccc([N+](=O)[O-])cc2)c1OC	-35	9	98	-0.56	i	132*
Cc1ccc(-c2csc(NC(=O)CSc3nc(C)cc(=O)[nH]3)n2)cc1	8	5	96	-4.2*	i	93
CN(C)C(=O)c1ccc(COc2ccccc2Br)o1	-33	7	95	-0.73	i	132*
CCC(=O)Nc1ccc2nc(C3CC3)n(Cc3ccc(C(C)(C)C)cc3)c(=O)c2c1	x	x	x	-0.29	i	x
C/C(=N/OCO/N=C(/C)c1ccc(F)cc1)c1ccc(F)cc1	-1	3	102	1.4	i	100
Nc1c(N(C(=O)Nc2ccc(Cl)c(Cl)c2)C2CCCC2)c(=O)[nH]c(=O)n1Cc1ccccc1	-4	-5	109	0.48	x	103
O=C(Nc1cccc2nsnc12)c1ccc2c(c1)OCO2	-15	-12	110	0.83	i	113
CCN(CC)C(=O)c1cc2c(=O)n3ccccc3nc2s1	-21	-37	134*	-0.37	i	119
CCc1ccc(CNc2ccc3c(c2)ncn3C)cc1	-53	-5	111	x	i	148*
CN(c1cccc(NC(=O)c2ccc(C(C)(C)C)cc2)c1)S(C)(=O)=O	-44	11	94	0.97	i	138*
Cc1ccc(C)c(NC(=S)c2ccccn2)c1	-25	-6	109	0.29	i	123
O=[N+]([O-])c1ccc(C2Oc3ccccc3C3CC(c4ccccc4)=NN32)s1 (stereo unspecified)	8	-44	133*	1.8	i	93
CCOC(=O)/C(C#N)=N/Nc1ccccc1C#N	x	x	x	-1	i	x
COCCNC(=O)CSc1nc2ccc(N3CCOCC3)cc2c(=O)n1Cc1ccc(OC)cc1	-23	-3	107	0.15	i	121
CC(=O)NC(=S)c1c(N)n(Cc2ccccc2)c(=O)n(C)c1=O	7	-1	105	3.9*	i	92
Fc1ccc(Oc2ccc3nnc(C(F)(F)F)n3n2)cc1	1	3	99	-0.29	i	98
COc1ccccc1C(=O)NCc1ccccc1	-5	15	90	1.3	i	102
COCCN(Cc1cc2cc(C)ccc2nc1Cl)C(=O)Nc1ccccc1OC	6	9	97	0.39	i	95
O=C(NC(=S)N1CCN(c2ccc([N+](=O)[O-])cc2)CC1)c1ccc(F)cc1	-1	15	89	25*	i	101
SMILES	STAT1 inh	STAT3 blocker	STAT3 act	Cl transport mod	HSV replic up	STAT1 activator
CC(C)Nc1nnc(Sc2ccc(Cl)cc2[N+](=O)[O-])s1	-1	-3	101	-0.53	x	101
O=c1[nH]c(N/N=C/c2ccc(O)cc2)nc2ccccc12	-49	12	92	-0.64	i	144*
CS(=O)(=O)c1ccc2nc(NC(=O)c3ccco3)sc2c1	-34	12	94	1.2	i	131*
Cc1csc(NC(=O)c2ccc(C(=O)Nc3nc(C)cs3)cc2)n1	x	x	x	-0.068	i	x
O=C(NCCN1C(=O)C2C3C=CC(C3)C2C1=O)Nc1ccc(Br)cc1 (stereo unspecified)	-46	-3	111	x	i	141*
C/C(CCc1ccc2c(c1)OCO2)=N\NC(=O)c1ccccc1Br	-5	3	105	0.68	i	105
CCOC(=O)c1c(C)[nH]c(C(=O)COC(=O)[C@H](C)NC(=O)c2ccccc2Cl)c1C	-8	9	96	0.094	i	107
O=C(NC1CCCCC1)c1noc2c1CCCCC2	-54	-1	106	-0.21	i	149*
CCCCNC(=O)c1onc(CSc2ccccc2CC)c1C(=O)O	3	120*	7	-2.3	i	97
O=CN1CCN(C(=O)c2ccc(-c3nc4ccccc4s3)s2)CC1	-33	31	76	-1.8	i	129*
C=CCN(CC=C)C(=S)Nc1ccccc1	13	10	96	0.048	i	88
CCC(=O)N(C)CCc1cc2c(c(OC)c1/C=N/NC(=O)c1ccc(Br)cc1)OCO2	3	1	102	-1.5	i	97
COC(=O)c1ccc(NC(=O)c2cc(-c3ccccn3)nc3ccccc23)cc1	1	1	103	1	i	96
CCOC(=O)c1sc(NC(=O)c2ccc(CC)s2)nc1C	-29	5	99	x	i	126
CC/C(=N/NC(=O)c1ccc(Br)o1)c1ccc(Cl)cc1	-35	-8	111	1.7	x	131*
COc1cc(/C=N/NC(=O)c2cc(-c3cccn3C)n[nH]2)cc(OC)c1OC	1	-32	134*	x	i	99
CC(=O)Nc1cccc(-c2csc(NCc3ccccc3)n2)c1	-16	6	100	-1	i	113
O=C(CSc1nc2ccccc2o1)Nc1nc(-c2ccccc2)cs1	-52	-4	109	-0.91	i	147*
CC1(C)CC(=O)c2c(O)cc(OCc3ccc(Br)cc3)cc2O1	-50	-14	117	-0.16	i	146*
Cc1ccc2c(c1)c1ncnc(N3CCC4(CC3)OCCO4)c1n2C	-22	-34	135*	-4.4	i	120
Cn1cc(Br)c(C(=O)NC2C3CC4CC(C3)CC2C4)n1 (stereo unspecified)	-51	-10	108	-0.21	i	147*
Oc1c(C=Nc2ccccc2)sc(=S)n1Cc1ccccc1	-4	2	104	-1	i	104
Cc1ccc(C)c(NC(=S)c2ccc3ccccc3n2)c1	-32	-58	154*	1.2	i	129*
Cc1ccc(/C=C/C(=O)Nc2cc(C)on2)cc1	-36	15	90	0.35	i	133*
O=C(C=C=Nc1ccccc1)C(=O)N=C=Cc1ccccc1	x	x	x	0.62	i	x
CCCCCCn1c(NCC)nc2c1c(=O)n(C)c(=O)n2C	40*	67*	43	-1.5	i	64
CC(C)OC(=O)c1c2nc3ccccc3nc2n2c1[nH]c(=O)c1ccccc12	8	-33	128	125*	x	93
Cc1ccc(NC(=S)NNc2ncc(C(F)(F)F)cc2Cl)c(C)c1	15	4	96	4.3*	i	86
O=C(NCCc1ccccc1)c1cnc2sccn2c1=O	-37	1	99	0.18	i	136*
Cn1c(SCC(=O)Nc2ncc(C(F)(F)F)cc2Cl)nnc1-c1ccc(Cl)cc1	-3	4	99	1.5	i	103

Screening results from PubChem BioAssay.
